Assay outcomes from PubChem.
This is a sample that favours compounds with a hit; in the whole collection about 3% have one here.
5HT1E ag = 5-HT1E (human) receptor agonism; P28566; CHO 5-HT1E Ga15 NFAT-bla reporter, FRET; 0% DMSO wells, 100% control agonist wells; activation, % at 6 µM; hit rate 0.69% among 65,000;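 active = activation above a set limit, the screen-wide mean activation plus 3 SD, cut at about 8.5% in these data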;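 note: 100% = positive control agonist at 1 µM giving full maximal response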
HTR1E antagonist = blocks the human 5-HT1E serotonin receptor. P28566. CHO 5-HT1E Ga15 NFAT-bla reporter, FRET, antagonist. inhibition, % at 6 µM. hit rate 0.99% among 65,000. AID 571;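 active = inhibition above a set limit, the mean inhibition across every tested compound plus 3 SD, cut at about 29% in these data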;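 note: signal is the 460 over 535 nm emission ratio of beta-lactamase substrate; 0% = agonist plus DMSO wells and 100% = wells without agonist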
5HT1a ag = activates the human 5-HT1a serotonin receptor; CHO 5-HT1a Ga15 NFAT-bla reporter, FRET ratio; 0% basal, 100% maximal reference agonist; activation, % at 10 µM; hit rate 0.56% among 65,000;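 active = activation above the screen-wide mean activation plus 3 SD, cut at about 19% in these data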;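 note: 0% = DMSO wells and 100% = 5-CT at EC100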
Target sequence (P08908 whole entry, looked up): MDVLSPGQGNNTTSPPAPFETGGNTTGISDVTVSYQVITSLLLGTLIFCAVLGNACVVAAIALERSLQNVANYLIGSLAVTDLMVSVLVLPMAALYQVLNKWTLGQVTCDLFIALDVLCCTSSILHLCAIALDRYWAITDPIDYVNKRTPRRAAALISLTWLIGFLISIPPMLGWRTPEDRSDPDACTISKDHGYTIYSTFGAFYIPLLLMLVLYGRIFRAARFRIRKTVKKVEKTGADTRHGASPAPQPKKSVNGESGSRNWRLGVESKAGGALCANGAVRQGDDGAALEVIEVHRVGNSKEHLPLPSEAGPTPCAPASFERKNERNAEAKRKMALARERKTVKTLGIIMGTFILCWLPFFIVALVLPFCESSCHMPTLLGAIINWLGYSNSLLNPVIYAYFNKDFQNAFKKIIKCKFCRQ
S1P3 ag = S1P3 (human) receptor agonism. Q99500. S1P3 NFAT-BLA reporter cells, FRET ratio; relative to 1 µM S1P, basal subtracted. activation, % at 4.5 µM. hit rate 0.1% among 60,000;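 active = activation above the screen-wide mean plus 3 SD, cut at about 4.5% in these data, passing the limit was not always enough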
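Assay system: CHO cells stably expressing human S1P3, Gα16 and NFAT-β-lactamase reporter. Timing: overnight plating, 4 h compound 37 °C, 2 h substrate RT. Signal: β-lactamase FRET emission ratio 460/535 nm. Measure: percent activation versus median 1 µM S1P response, basal-subtracted, per plate. Repeats: primary screen single test, confirmation screen in triplicate.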
S1P1 ag-PAM = agonists and agonism potentiators of human S1P1 receptor; S1P1 CRE-bla cells, forskolin, beta-lactamase FRET, potentiator mode; S1P1 agonist co-added at EC20, 2 nM; 100% = saturating reference agonist, 0% = basal; hit rate 0.57% among 56,000; P21453; activation, % at 9.5 µM;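 active = activation above a cutoff set at the mean activation of all tested compounds plus 3 SD, cut at about 54% in these data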;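 note: forskolin at 4 µM as EC80 and the EC20 agonist is SEW2871; 100% = SEW2871 at its EC100 plus forskolin at EC80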
5HT1a antag = 5-HT1a (human) receptor antagonism; P08908; CHO 5-HT1a Ga15 NFAT-bla reporter, antagonist mode; inhibition, % at 10 µM; hit rate 0.68% among 62,000;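 active = inhibition above the mean of all tested compounds plus 3 SD, cut at about 43% in these data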;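 note: receptor stimulated by 5-CT agonist at 100 nM near EC80; beta-lactamase reporter measured by ratiometric fluorescence of a cleavable substrate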
Active calls of the source: *; x = no result given.

SMILES	5HT1E ag	HTR1E antagonist	5HT1a ag	S1P3 ag	S1P1 ag-PAM	5HT1a antag
CC1(C)CC(=O)C(C=Nc2ccccc2)=C(O)C1	-1.7	16.5	-4.1	-1.4	-9.1	19.0
CCOC(=O)C1CCCN(CC(O)COc2ccc(OC)cc2C(C)(C)C)C1 (stereo not given)	-0.1	13.1	-1.3	-0.1	-51.8	16.7
O=S(=O)(CCSc1ccccn1)c1nc2ccccc2s1	0.3	8.1	-2.6	-0.7	88.1*	41.7
O=C(CSc1nnc(-c2ccc(O)cc2)o1)N1CCOCC1	0.3	7.2	-1.1	-0.5	-3.9	0.9
O=c1c2ccccc2c2ccccc2c(=O)n1CC1CCCO1 (stereo not given)	0.2	34.8*	-2.7	-1.4	-4.0	-6.2
N#Cc1nc(COc2ccc(F)cc2)oc1N1CCC(Cc2ccccc2)CC1	-1.3	1.5	-4.0	-1.0	10.4	56.0*
COc1ccc(-c2cc(C(=O)NC3CCCC3)no2)cc1OC	-0.6	3.3	-3.2	-1.8	73.8*	1.8
CCOC(=O)N1CCC(NC(=O)c2cc3c(-c4ccc(OC)c(OC)c4)nn(C)c3s2)CC1	-0.4	29.2*	0.2	-1.6	2.4	14.6
COc1cc2c(cc1OC)CN(C(=O)Cc1ccc(OC)c(S(=O)(=O)N3CCOCC3)c1)CC2	24.9*	6.3	-0.6	-0.1	3.9	-0.9
CC(C)C[C@H](N)c1nnc(S(=O)(=O)Cc2cccc(F)c2)o1	-0.5	19.9	-0.7	-1.5	2.0	58.5*
O=S(=O)(NC1CC1)c1ccc(S(=O)(=O)N2CCCC3(CCCCC3)C2)cc1	-0.1	29.0*	2.8	-0.3	-2.2	1.4
CC(C)c1nnc(NC(=O)CN2C(=O)c3ccccc3C2=O)s1	0.5	2.5	0.3	-1.0	x	7.9
O=C(CSc1nnc(SCc2ccc(Cl)cc2)s1)N1CCOCC1	-0.3	2.7	0.5	-1.3	0.4	8.6
CCOC(=O)N1CCN(CC(O)COc2c(OC)cccc2OC)CC1 (stereo not given)	-0.3	-7.1	168.5*	0.7	-6.1	-10.4
CCOCCCn1c(=S)[nH]c2cc(C(=O)NCCOC)ccc2c1=O	16.2*	1.4	1.0	x	x	2.2
Clc1ccc(OCc2nnc(SCc3nc4ccccc4[nH]3)n2Cc2ccco2)cc1	0.8	3.5	-1.1	-0.8	61.0*	0.9
CCC(=O)N1CCc2cc(S(=O)(=O)Nc3ccc4c(c3)OCCO4)ccc21	-1.1	8.2	-1.4	x	x	6.9
COc1ccc(-c2noc(CSc3ccccc3)n2)cc1OC	0.3	-1.1	1.2	-1.4	-0.7	-5.3
COc1cccc(OCC(O)CN2CCOCC2)c1 (stereo not given)	0.6	-12.3	0.0	0.2	-23.3	-11.5
CC(=O)N1CCc2cc(C(=O)CN3CCN(c4cccc(Cl)c4)CC3)ccc21	25.9*	-2.4	13.7	-1.1	12.1	18.1
Cc1onc(-c2c(F)cccc2Cl)c1C(=O)OCC(=O)Nc1c(C)n(C)n(-c2ccccc2)c1=O	-1.1	-4.2	-0.6	x	x	4.7
Cc1cccc(-c2cc3nc4c(c(N5CCC6(CC5)OCCO6)n3n2)CCCC4)c1	-0.2	14.7	-3.4	-0.4	-10.9	8.1
c1ccc(CCn2nnnc2C(c2cccnc2)N2CCN(c3nc4ccccc4s3)CC2)cc1 (stereo not given)	1.0	1.7	2.4	0.2	-11.8	17.8
CCOC(=O)C1=C(N)OC2=C(C(=O)CCC2)C1c1ccccc1OCC (stereo not given)	0.2	9.4	-1.7	19.0*	13.9	11.7
Cc1nnc(SCC(=O)NCCc2ccccc2)[nH]c1=O	1.4	5.5	-3.7	-0.9	3.3	-6.2
SMILES	5HT1E ag	HTR1E antagonist	5HT1a ag	S1P3 ag	S1P1 ag-PAM	5HT1a antag
O=C(Cc1cccs1)Nc1nc2ccccc2s1	1.3	-7.9	64.5*	-0.9	4.8	18.3
CCC(=O)N1CCN(c2nc(C)nc3sc(C)c(C)c23)CC1	0.1	3.9	-0.7	-1.1	-2.0	4.4
CC(C)CC(=O)N1CCN(Cc2cccc(F)c2)CC1	0.8	8.4	-0.4	-1.1	-9.9	1.0
CCOc1ccc(C2=Nn3c(nnc3-c3ccccc3OC)SC2)cc1	-0.6	75.4*	0.6	-6.5	-25.0	x
COc1ccccc1-c1nnc(Nc2nc3c(OC)cccc3s2)o1	0.6	52.9*	-4.9	-1.4	-28.2	51.1*
O=C(NCC12CC3CC(CC(C3)C1)C2)c1nn2c(c1Cl)NC(c1ccco1)CC2C(F)(F)F (stereo not given)	0.9	0.9	2.2	-1.9	13.8	6.8
Cn1c(C(=O)NCCC2=CCCCC2)cc2c(=O)n3ccccc3nc21	0.5	10.8	0.4	0.8	-71.0	-4.5
O=C(COC(=O)c1ccco1)Nc1cccc(Br)c1	0.5	7.5	0.2	x	x	5.9
COc1ccc(C2=Nn3c(nnc3-c3cccnc3)SC2)cc1OC	-0.2	33.8*	1.3	1.9	-52.1	x
O=C(CN1CC(=O)Oc2ccccc21)OCC(=O)c1cccc(Br)c1	0.5	-5.7	-1.9	-0.5	-11.1	-9.3
Nc1nc2n(n1)C(c1ccco1)CC(c1ccc(Cl)cc1Cl)N2 (stereo not given)	-0.6	2.9	-0.4	-0.4	-7.1	-15.0
CCOC(=O)CS(=O)(=O)c1nc(-c2ccccc2)cc(C(F)(F)F)n1	4.6	107.8*	-6.6	-0.7	1.8	104.8*
CCOC(=O)c1c(NC(=O)CSc2nnc(-c3ccccc3C)n2C)sc(C(C)=O)c1C	-0.7	24.6	1.9	-0.7	16.2	3.9
CCOC(=O)c1cc(-c2nnc(SCC(=O)Nc3ccc(F)cc3)o2)c(C)nc1C	-0.1	8.3	0.0	-1.4	15.1	3.4
Fc1ccccc1COc1ccc(/C=N/n2cnnc2)cc1	-0.7	7.6	-4.3	-1.0	87.9*	-15.9
CCN(CC)C(=O)Cn1c(=O)n(Cc2ccccc2Cl)c2c1c(=O)n(C)c(=O)n2C	-0.6	7.0	2.0	-1.2	-4.9	-7.3
CC1(C)Cc2ccccc2-c2nnc(-c3ccc(O)cc3)n21	-0.5	2.1	-0.7	-1.4	5.8	6.8
Cc1noc(C)c1CSCC(=O)N1CCN(c2ccc(F)cc2)CC1	-0.2	1.6	-6.1	-0.9	5.7	1.9
COc1ccc(N2CC(C)Cn3c2nc2c3c(=O)n(CCc3ccccc3)c(=O)n2C)cc1 (stereo not given)	12.3*	12.6	2.0	-1.0	-3.8	-4.1
CCNC(=O)CN(C1CCCCC1)S(=O)(=O)c1ccc(F)cc1	-0.8	-5.5	0.5	x	x	7.2
CCn1ncc(C2=NOC(C(=O)NCc3ccc(Cl)cc3)C2)c1C (stereo not given)	-0.9	58.4*	-4.9	-1.1	-16.5	42.0
Nc1nonc1C(=O)NCCNCc1cc(Br)ccc1OCc1ccc(F)cc1	-0.3	10.1	-0.8	-2.4	92.9*	49.4*
Fc1ccc(CNc2ncnc3c2cnn3-c2ccccc2)cc1	0.7	17.3	0.1	-1.2	-30.5	11.8
Clc1ccc2[nH]c3c(NCCCN4CCOCC4)ncnc3c2c1	-1.0	22.8	2.9	-1.9	-46.5	x
